# Measurements as given in BindingDB's records for doi:10.1021/jm00031a021 (Tap Pharmaceuticals, 1994).
# Where a SMILES comes first, the peptide text is derived from it. [ ]: non-standard residue; d: D form. The star is where a group is joined. Propanoyl(3-(4-Cl-Ph)) = O=C(CCc1ccc(Cl)cc1)*; dPhe(4-Cl) = N[C@H](Cc1ccc(Cl)cc1)C(=O)O; Desaminotyrosyl = O=C(CCc1ccc(O)cc1)*; d2Nal = N[C@H](Cc1ccc2ccccc2c1)C(=O)O; Lys(iPr) = CC(C)NCCCC[C@H](N)C(=O)O; NMeY = CN[C@@H](Cc1ccc(O)cc1)C(=O)O; d3Pal = N[C@H](Cc1cccnc1)C(=O)O; pGlu = O=C1CC[C@@H](C(=O)O)N1; Nicotinoyl = O=C(c1cccnc1)*; X1 = O=C(Cc1ccc(O)cc1)*
# Biological target: T1, Gonadotropin-releasing hormone receptor (Rattus norvegicus, UniProt P30969)
# T1 sequence (P30969 whole entry): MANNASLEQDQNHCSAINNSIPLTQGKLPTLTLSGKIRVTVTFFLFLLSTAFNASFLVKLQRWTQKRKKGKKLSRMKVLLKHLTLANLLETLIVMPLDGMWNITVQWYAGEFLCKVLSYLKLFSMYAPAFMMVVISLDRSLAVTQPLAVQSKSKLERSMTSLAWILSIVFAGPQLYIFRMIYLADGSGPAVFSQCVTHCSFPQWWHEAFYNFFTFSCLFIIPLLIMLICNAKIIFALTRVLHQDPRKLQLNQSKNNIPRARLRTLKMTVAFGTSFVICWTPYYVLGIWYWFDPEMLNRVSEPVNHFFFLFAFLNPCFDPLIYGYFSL
# Experiment: Inhibition of the in vitro binding of [125I]-labeled leuprolide to the rat pituitary luteinizing hormone releasing hormone (LHRH) receptor.
# How it was run: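 Rat pituitary LHRH receptor binding with 125I-labeled leuprolide as radioligand. pKI is the negative log of the analogue concentration inhibiting 50% of tracer binding. Compounds tested as TFA salts.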
row,Ki [nM],SMILES
1,12.3,CCNC(=O)[C@@H]1CCCN1C(=O)[C@H](CCCN=C(N)N)NC(=O)[C@H](CC(C)C)NC(=O)[C@@H](Cc1c[nH]c2ccccc12)NC(=O)[C@H](Cc1ccc(O)cc1)NC(=O)[C@H](CO)NC(=O)[C@H](Cc1c[nH]c2ccccc12)NC(=O)c1cc2cc(F)ccc2[nH]1
2,1.35,CCNC(=O)[C@@H]1CCCN1C(=O)[C@H](CCCN=C(N)N)NC(=O)[C@H](CC(C)C)NC(=O)[C@@H](Cc1c[nH]c2ccccc12)NC(=O)[C@H](Cc1ccc(O)cc1)NC(=O)[C@H](CO)NC(=O)[C@H](Cc1c[nH]c2ccccc12)NC(=O)CCc1cccc(F)c1
3,0.646,CCNC(=O)[C@@H]1CCCN1C(=O)[C@H](CCCN=C(N)N)NC(=O)[C@H](CC(C)C)NC(=O)[C@@H](Cc1c[nH]c2ccccc12)NC(=O)[C@H](Cc1ccc(O)cc1)NC(=O)[C@H](CO)NC(=O)[C@H](Cc1c[nH]c2ccccc12)NC(=O)Cc1ccc(C(F)(F)F)cc1
4,0.076,CCNC(=O)[C@H]1CCCN1C(=O)[C@H](CCCN=C(N)N)NC(=O)[C@H](CC(C)C)NC(=O)[C@@H](Cc1c[nH]c2ccccc12)NC(=O)[C@H](Cc1ccc(O)cc1)NC(=O)[C@H](CO)NC(=O)[C@H](Cc1c[nH]c2ccccc12)NC(=O)CCc1ccc(Cl)cc1
5,0.039,CCNC(=O)[C@H]1CCCN1C(=O)[C@H](CCCN=C(N)N)NC(=O)[C@H](CC(C)C)NC(=O)[C@@H](Cc1c[nH]c2ccccc12)NC(=O)[C@H](Cc1ccc(O)cc1)N(C)C(=O)[C@H](CO)NC(=O)[C@H](Cc1c[nH]c2ccccc12)NC(=O)CCc1ccc(F)cc1F
6,0.038,CCNC(=O)[C@H]1CCCN1C(=O)[C@H](CCCN=C(N)N)NC(=O)[C@H](CC(C)C)NC(=O)[C@@H](Cc1ccc(O)cc1)NC(=O)[C@@H](Cc1ccc(O)cc1)NC(=O)[C@H](CO)NC(=O)[C@H](Cc1c[nH]c2ccccc12)NC(=O)CCc1ccc(F)cc1
7,0.085,CCNC(=O)[C@@H]1CCCN1C(=O)[C@H](CCCN=C(N)N)NC(=O)[C@H](CC(C)C)NC(=O)[C@@H](Cc1c[nH]c2ccccc12)NC(=O)[C@H](Cc1ccc(O)cc1)NC(=O)[C@H](CO)NC(=O)[C@H](Cc1c[nH]c2ccccc12)NC(=O)CCc1ccc(O)cc1 (Desaminotyrosyl-WSY[dW]LRP-NHEt)
8,1.29,CCNC(=O)[C@H]1CCCN1C(=O)[C@H](CCCN=C(N)N)NC(=O)[C@H](CC(C)C)NC(=O)[C@@H](Cc1c[nH]c2ccccc12)NC(=O)[C@H](Cc1ccc(O)cc1)NC(=O)[C@@H]1CC(O)CN1C(=O)[C@H](Cc1c[nH]c2ccccc12)NC(=O)CCc1ccc(F)cc1 (stereo partly specified)
9,0.01,CCNC(=O)[C@H]1CCCN1C(=O)[C@H](CCCN=C(N)N)NC(=O)[C@H](CC(C)C)NC(=O)[C@@H](Cc1ccc(O)cc1)NC(=O)[C@@H](Cc1ccc(O)cc1)NC(=O)[C@H](CO)NC(=O)[C@@H](Cc1c[nH]c2ccccc12)NC(=O)CCc1ccc(F)cc1
10,0.017,CCNC(=O)[C@H]1CCCN1C(=O)[C@H](CCCN=C(N)N)NC(=O)[C@H](CC(C)C)NC(=O)[C@@H](Cc1c[nH]c2ccccc12)NC(=O)[C@H](Cc1ccc(O)cc1)NC(=O)[C@H](CO)NC(=O)C(Cc1cccc2ccccc12)NC(=O)CCc1ccc(F)cc1 (stereo partly specified)
11,0.04,CCNC(=O)[C@@H]1CCCN1C(=O)[C@H](CCCN=C(N)N)NC(=O)[C@H](CC(C)C)NC(=O)[C@@H](Cc1c[nH]c2ccccc12)NC(=O)[C@H](Cc1ccc(O)cc1)NC(=O)[C@H](CO)NC(=O)[C@H](Cc1c[nH]c2ccccc12)NC(=O)CCc1ccc(F)cc1F
12,0.02,CCNC(=O)[C@H]1CCCN1C(=O)[C@H](CCCN=C(N)N)NC(=O)[C@H](CC(C)C)NC(=O)[C@@H](CCCCNC(=O)c1cccnc1)NC(=O)[C@H](Cc1ccc(O)cc1)N(C)C(=O)[C@H](CO)NC(=O)[C@H](Cc1c[nH]c2ccccc12)NC(=O)CCc1ccc(Cl)cc1
13,0.025,CCNC(=O)[C@@H]1CCCN1C(=O)[C@H](CCCN=C(N)N)NC(=O)[C@H](CC(C)C)NC(=O)[C@@H](Cc1c[nH]c2ccccc12)NC(=O)[C@H](Cc1ccc(O)cc1)NC(=O)[C@H](CO)NC(=O)[C@H](Cc1c[nH]c2ccccc12)NC(=O)[C@H](Cc1ccccc1)NC(=O)[C@@H]1CCC(=O)N1 ([pGlu]FWSY[dW]LRP-NHEt)
14,0.017,CCNC(=O)[C@H]1CCCN1C(=O)[C@H](CCCN=C(N)N)NC(=O)[C@H](CC(C)C)NC(=O)[C@@H](Cc1c[nH]c2ccccc12)NC(=O)[C@H](Cc1ccc(O)cc1)NC(=O)[C@H](CO)NC(=O)[C@H](Cc1cccc2ccccc12)NC(=O)CCc1ccc(F)cc1
15,83.2,CCNC(=O)[C@H]1CCCN1C(=O)[C@H](CCCN=C(N)N)NC(=O)[C@H](CC(C)C)NC(=O)[C@@H](Cc1c[nH]c2ccccc12)NC(=O)[C@H](Cc1ccc(O)cc1)NC(=O)[C@H](CO)NC(=O)[C@H](Cc1c[nH]c2ccccc12)NC(=O)[C@@H](N)Cc1ccccc1
16,0.002,CCNC(=O)[C@H]1CCCN1C(=O)[C@H](CCCCNC(C)C)NC(=O)[C@H](CC(C)C)NC(=O)[C@@H](CCCCNC(=O)c1cccnc1)NC(=O)[C@H](Cc1ccc(O)cc1)N(C)C(=O)[C@H](CO)NC(=O)[C@H](Cc1cccc2ccccc12)NC(=O)CCc1ccc(F)cc1

row,Ki [nM],SMILES
1,0.832,CCNC(=O)[C@@H]1CCCN1C(=O)[C@H](CCCN=C(N)N)NC(=O)[C@H](CC(C)C)NC(=O)[C@@H](Cc1c[nH]c2ccccc12)NC(=O)[C@H](Cc1ccc(O)cc1)NC(=O)[C@H](CO)NC(=O)[C@H](Cc1c[nH]c2ccccc12)NC(=O)Cc1ccccc1
2,0.135,CCNC(=O)[C@H]1CCCN1C(=O)[C@H](CCCN=C(N)N)NC(=O)[C@H](CC(C)C)NC(=O)[C@@H](Cc1c[nH]c2ccccc12)NC(=O)[C@H](Cc1ccc(O)cc1)NC(=O)[C@H](CO)N(C)C(=O)[C@H](Cc1c[nH]c2ccccc12)NC(=O)CCc1ccc(F)cc1
3,0.018,CCNC(=O)[C@@H]1CCCN1C(=O)[C@H](CCCN=C(N)N)NC(=O)[C@H](CC(C)C)NC(=O)[C@@H](Cc1c[nH]c2ccccc12)NC(=O)[C@H](Cc1ccc(O)cc1)NC(=O)[C@H](CO)NC(=O)[C@@H](Cc1ccc(O)cc1)NC(=O)CCc1ccc(Cl)cc1 ({Propanoyl(3-(4-Cl-Ph))}-[dY]SY[dW]LRP-NHEt)
4,0.02,CCNC(=O)[C@H]1CCCN1C(=O)[C@H](CCCN=C(N)N)NC(=O)[C@H](CC(C)C)NC(=O)[C@@H](CCCCNC(=O)c1cccnc1)NC(=O)[C@H](Cc1ccc(O)cc1)N(C)C(=O)[C@H](CO)NC(=O)[C@H](Cc1c[nH]c2ccccc12)NC(=O)CCc1ccc(F)cc1F
5,0.347,CCNC(=O)[C@H]1CCCN1C(=O)[C@H](CCCN=C(N)N)NC(=O)[C@H](CC(C)C)NC(=O)[C@@H](CCCCNC(=O)c1cccnc1)NC(=O)[C@H](Cc1ccc(O)cc1)NC(=O)[C@H](CO)NC(=O)C(Cc1c[nH]c2ccccc12)NC(=O)CCc1ccc(F)cc1 (stereo partly specified)
6,0.018,CCNC(=O)[C@H]1CCCN1C(=O)[C@H](CCCN=C(N)N)NC(=O)[C@H](CC(C)C)NC(=O)[C@@H](Cc1ccc(Cl)cc1)NC(=O)[C@H](Cc1ccc(O)cc1)NC(=O)[C@H](CO)NC(=O)[C@H](Cc1c[nH]c2ccccc12)NC(=O)CCc1ccc(F)cc1
7,0.832,CCNC(=O)[C@H]1CCCN1C(=O)[C@H](CCCN=C(N)N)NC(=O)[C@H](CC(C)C)NC(=O)[C@@H](Cc1c[nH]c2ccccc12)NC(=O)[C@H](Cc1ccc(O)cc1)NC(=O)[C@@H]1CCCN1C(=O)[C@H](Cc1c[nH]c2ccccc12)NC(=O)CCc1ccc(F)cc1
8,0.076,CCNC(=O)[C@@H]1CCCN1C(=O)[C@H](CCCN=C(N)N)NC(=O)[C@H](CC(C)C)NC(=O)[C@@H](Cc1c[nH]c2ccccc12)NC(=O)[C@H](Cc1ccc(O)cc1)NC(=O)[C@H](CO)NC(=O)[C@@H](Cc1c[nH]c2ccccc12)NC(=O)c1cc2ccccc2[nH]1
9,0.071,CCNC(=O)[C@H]1CCCN1C(=O)[C@H](CCCN=C(N)N)NC(=O)[C@H](CC(C)C)NC(=O)[C@@H](Cc1c[nH]c2ccccc12)NC(=O)[C@H](Cc1ccc(O)cc1)N(C)C(=O)[C@H](CO)NC(=O)[C@H](Cc1c[nH]c2ccccc12)NC(=O)CCc1ccc(Cl)cc1
10,0.017,CCNC(=O)[C@H]1CCCN1C(=O)[C@H](CCCN=C(N)N)NC(=O)[C@H](CC(C)C)NC(=O)[C@@H](CCCCNC(=O)c1cccnc1)NC(=O)[C@H](Cc1ccc(O)cc1)N(C)C(=O)[C@H](CO)NC(=O)[C@H](Cc1c[nH]c2ccccc12)NC(=O)CCc1ccc(F)cc1
11,0.052,CCNC(=O)[C@@H]1CCCN1C(=O)[C@H](CCCN=C(N)N)NC(=O)[C@H](CC(C)C)NC(=O)[C@@H](Cc1c[nH]c2ccccc12)NC(=O)[C@H](Cc1ccc(O)cc1)NC(=O)[C@H](CO)NC(=O)[C@H](Cc1c[nH]c2ccccc12)NC(=O)CCc1ccc(F)c(F)c1
12,0.813,CCNC(=O)[C@@H]1CCCN1C(=O)[C@H](CCCN=C(N)N)NC(=O)[C@H](CC(C)C)NC(=O)[C@@H](Cc1c[nH]c2ccccc12)NC(=O)[C@H](Cc1ccc(O)cc1)NC(=O)[C@H](CO)NC(=O)[C@H](Cc1c[nH]c2ccccc12)NC(=O)Cc1ccc(O)cc1 (X1-WSY[dW]LRP-NHEt)
13,0.032,CC(=O)N[C@H](Cc1ccc2ccccc2c1)C(=O)N[C@H](Cc1ccc(Cl)cc1)C(=O)N[C@H](Cc1cccnc1)C(=O)N[C@@H](CO)C(=O)N(C)[C@@H](Cc1ccc(O)cc1)C(=O)N[C@H](CCCCNC(=O)c1cccnc1)C(=O)N[C@@H](CC(C)C)C(=O)N[C@@H](CCCCNC(C)C)C(=O)N1CCC[C@H]1C(=O)N[C@H](C)C(N)=O (Ac-[d2Nal][dPhe(4-Cl)][d3Pal]S[NMeY][dK](Nicotinoyl)L[Lys(iPr)]P[dA]-NH2)
14,0.026,CCNC(=O)[C@H]1CCCN1C(=O)[C@H](CCCN=C(N)N)NC(=O)[C@H](CC(C)C)NC(=O)[C@@H](CCCCNC(=O)c1cccnc1)NC(=O)[C@H](Cc1ccc(O)cc1)N(C)C(=O)[C@H](CO)NC(=O)[C@H](Cc1c[nH]c2ccccc12)NC(=O)CCc1cccc(F)c1
15,0.275,CCNC(=O)[C@@H]1CCCN1C(=O)[C@H](CCCN=C(N)N)NC(=O)[C@H](CC(C)C)NC(=O)[C@@H](Cc1c[nH]c2ccccc12)NC(=O)[C@H](Cc1ccc(O)cc1)NC(=O)[C@H](CO)NC(=O)[C@H](Cc1c[nH]c2ccccc12)NC(=O)CCc1ccc(C(F)(F)F)cc1
